Measurements of several laboratories.
Protocols differ between the studies behind these lines.
Cell line: A549
Effect on: cell growth or viability

Structure (SMILES) | assay | setting | IC50
C(=N\Nc1cc(N/N=C/c2cccc3cccnc23)nc(-c2ccccc2)n1)/c1cccc2cccnc12 | MTT | 48 h | 12.6 µM
CCCn1cnc2ccc(-c3ccc(NC(=O)CC4CC4)nc3)cc2c1=O | CCK-8 | 72 h | 2.65 µM
CC(C)c1ccc(/C=C2\N=C(SCC(=O)O)N(c3ccccc3)C2=O)cc1 | MTT |  | 57.4 µg/mL
COc1ccc(NC(=O)Nc2nc3cc(-c4ccc5ncn(Cc6ccccc6)c(=O)c5c4)ccc3s2)cc1 | MTT | 72 h | 2.75 µM
NS(=O)(=O)c1ccc(-n2nc(C(=O)NN3C(=O)c4ccccc4C3=O)cc2-c2ccccc2)cc1 | fluorescence | 48 h | 33.5 µM
Cc1ccc(CNC(=S)N/N=C/c2ccc(N3CCC(O)CC3)cc2)cc1 | MTT | 24 h | 3.28 µM
O=C(O)c1ccc(NCc2cccc(C(F)(F)F)c2)cc1 | resazurin | 72 h | > 100 µM
CC(C)[C@@H]1NC(=O)[C@@H](CCCNC(=N)N)NC(=O)[C@H]([C@@H](C)O)NC(=O)[C@@H](CCCN)NC(=O)[C@H](Cc2ccccc2)NC(=O)[C@@H](Cc2ccc(O)cc2)NC1=O | ATP luminescence |  | > 100 µM
CCc1oc2cc(S(=O)(=O)Nc3ccc(S(=O)(=O)Nc4nccs4)cc3)ccc2c1C(=O)c1cc(Br)c(O)c(Br)c1 | MTT | 96 h | 226 µM
S=C(N/N=C/c1cccc2cc3ccccc3nc12)Nc1ccccc1 | MTT | 48 h | > 50 µM
CCCCC(=O)Nc1ccc(-c2ccc3ncn(C4CC4)c(=O)c3c2)cn1 | CCK-8 | 72 h | > 10 µM
CN1CCc2c(c3ccccc3n2Cc2ccc(C(=O)NO)cc2)C1 | CCK-8 | 48 h | 27.8 µM
CCCC(C)C(=O)Nc1ccc(-c2ccc3ncn(CCC)c(=O)c3c2)cn1 (stereo not drawn) | CCK-8 | 72 h | 9.85 µM
OC1CCN(c2ccc(/C=N/NC(=S)NCCc3ccccc3)cc2)CC1 | MTT | 24 h | 1.33 µM
Cc1cc(NS(=O)(=O)c2ccc(NC(=O)/C(C#N)=C/c3ccc(N4CCCCC4)cc3)cc2)no1 | MTT | 48 h | 36.4 µM
O=C(O)c1ccc(NCc2cccc(O)c2O)cc1 | resazurin | 72 h | 90.7 µM
CCCn1cnc2ccc(-c3ccc(NC(=O)CC4CCC4)nc3)cc2c1=O | CCK-8 | 72 h | > 10 µM
CC(=NNC(=O)c1cc(-c2ccccc2)n(-c2ccc(S(N)(=O)=O)cc2)n1)c1ccc(C)cc1 | fluorescence | 48 h | 11.1 µM
COc1cccc(CNc2ccc(C(=O)O)cc2)c1 | resazurin | 72 h | > 100 µM
Cc1cccc(NC(=O)Cn2cc(COc3ncnc4[nH]cnc34)nn2)c1 | MTT |  | > 100 µM
CCCn1cnc2ccc(-c3ccc(N4CCCCCCC4=O)nc3)cc2c1=O | CCK-8 | 72 h | > 10 µM
CC(C)[C@@H]1NC(=O)[C@@H](CCCNC(=N)N)NC(=O)[C@H]([C@@H](C)O)NC(=O)[C@@H](CCCN)NC(=O)[C@H](Cc2ccc(O)cc2)NC(=O)[C@@H](Cc2ccccc2)NC1=O | ATP luminescence |  | > 100 µM
C/C(=N\C1CCCCC1/N=C(\C)c1c(O)c2ccccc2oc1=O)c1c(O)c2ccccc2oc1=O (stereo not drawn) | MTT | 48 h | 6.56 µM
[NH2][Pt]([NH2])([Cl])[Cl] | MTT | 48 h | 27.2 µM
OC1CCN(c2ccc(/C=N/NC(=S)Nc3ccc(Br)cc3)cc2)CC1 | MTT | 24 h | 1.85 µM
COc1cccc2c1C(=O)c1c(O)c3c(c(O)c1C2=O)C[C@@](O)(C(=O)CO)C[C@@H]3O[C@H]1C[C@H](N)[C@H](O)[C@H](C)O1 |  | 96 h | 0.236 µM

Structure (SMILES) | assay | setting | IC50
O=C(NO)Nc1nc2c(Cl)cc(Cl)cc2c(=O)n1-c1ccccc1 | MTT | 48 h | 45.1 µM
O=C(O)c1ccc(NCc2cc(Br)ccc2O)cc1 | resazurin | 72 h | > 100 µM
O=C(C=Cc1ccc(OCCOc2ccc(C=CC(=O)c3cccs3)cc2)cc1)c1cccs1 | MTT | 48 h | 273 µM
O=C(Nc1ccc(-c2ccc3ncn(Cc4ccccc4)c(=O)c3c2)cn1)C1CC1 | CCK-8 | 72 h | > 10 µM
NS(=O)(=O)c1ccc(-n2nc(C(=O)NN3C(=O)CCC3=O)cc2-c2ccccc2)cc1 | fluorescence | 48 h | 24 µM
Fc1ccc(NC(=S)N/N=C/c2cccc3cc4ccccc4nc23)cc1 | MTT | 48 h | > 50 µM
CN(C)c1ccc(Nc2nc(-c3ccncc3)nc3c2CC(N)CC3)cc1 (stereo not drawn) | MTT |  | 17.1 µM
NNc1nc2ccc(Br)cc2c(=O)n1-c1ccccc1 | MTT | 48 h | 53.5 µM
CCCCn1cnc2ccc(-c3ccc(NC(=O)NCc4ccccc4)nc3)cc2c1=O | CCK-8 | 72 h | 0.38 µM
O=C(Nc1ccc(F)cc1)Nc1nc2cc(-c3ccc4ncn(CCC5CCCCC5)c(=O)c4c3)ccc2s1 | MTT | 72 h | 9.1 µM
CC1CCC(C(C)C)C(OC2=C(Cl)C(=O)c3ccccc3C2=O)C1 (stereo not drawn) | MTT | 24 h | > 50 µg/mL
O=C(NCCc1ccccc1)Nc1nc2cc(-c3ccc4ncn(CCN5CCOCC5)c(=O)c4c3)ccc2s1 | MTT | 72 h | 4.92 µM
NNc1nc2c(Cl)cc(Cl)cc2c(=O)n1-c1ccc(Cl)cc1 | MTT | 48 h | 25.9 µM
C(=N\Nc1cc(N/N=C/c2ccc3ccccc3n2)nc(-c2ccccc2)n1)/c1ccc2ccccc2n1 | MTT | 48 h | 7.32 µM
C/C(=N\C(=N)/N=C(\C)c1c(O)c2ccccc2oc1=O)c1c(O)c2ccccc2oc1=O | MTT | 48 h | 66 µM
CC(C)CCn1cnc2ccc(-c3ccc4sc(NC(=O)Nc5ccc(F)cc5)nc4c3)cc2c1=O | MTT | 72 h | 2.39 µM
Cc1ccccc1NC(=O)Nc1ccc(-c2ccc3ncn(Cc4ccccc4)c(=O)c3c2)cn1 | CCK-8 | 72 h | 0.98 µM
COc1ccc(C(=O)Nc2nc3cc(-c4ccc5ncn(Cc6ccccc6)c(=O)c5c4)ccc3s2)cc1 | MTT | 72 h | > 20 µM
CC1=CC(=O)c2ccccc2C1=O | MTT |  | 55.6 µM
CCCCNC(=O)Nc1nc2cc(-c3ccc4ncn(Cc5ccccc5)c(=O)c4c3)ccc2s1 | MTT | 72 h | 6.27 µM
O=C(O)c1ccc(NCc2cccc(O)c2)cc1 | resazurin | 72 h | > 100 µM
O=C(Nc1ccc(F)cc1)Nc1nc2cc(-c3ccc4ncn(CCN5CCOCC5)c(=O)c4c3)ccc2s1 | MTT | 72 h | 2.51 µM
C/C(=N\NC(=O)/N=C(\C)c1c(O)c2ccccc2oc1=O)c1c(O)c2ccccc2oc1=O | MTT | 48 h | 20.8 µM
O=C(Nc1ccc(F)cc1)Nc1nc2cc(-c3ccc4ncn(CC5CC5)c(=O)c4c3)ccc2s1 | MTT | 72 h | 2.48 µM
O=c1[nH]cc(F)c(=O)[nH]1 | MTT | 48 h | 42.5 µM
